Experimental data: ChEMBL document CHEMBL1833790, “N-(2-{3-[3,5-bis(trifluoromethyl)phenyl]ureido}ethyl)-glycyrrhetinamide (6b): a novel anticancer glycyrrhetinic acid derivative that targets the proteasome and displays anti-kinase activity” (J Med Chem, 2011)
The source made the active and inactive calls. The rule behind the calls is not given here.

Experiments:
U-373MG ATCC [1] = assay: Activation of chymotrypsin-like activity of 20S proteasome in human U373 cells at 90 uM after 2 days by bioluminescence assay; type: cell-based
Procedure, shortened: (§1)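 Chymotrypsin-like site, substrate Suc-LLVY-Glo. U373 cells were seeded at 5000 cells/mL for 48 h and exposed two days. After a PBS wash and 0.025% digitonin permeabilisation, Proteasome-Glo reagent was added. Bioluminescence was read after 10 min dark incubation. Triplicates, normalised by a concurrent MTT viability assay run in identical conditions.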

U-373MG ATCC [2] = assay: Inhibition of trypsin-like activity of 20S proteasome in human U373 cells at 90 uM after 2 days by bioluminescence assay; type: cell-based
Procedure, shortened: (§2)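 U373 GBM cells seeded at 5000 cells/mL and grown 48 h, then treated for two days. Cells washed in PBS and permeabilised with 0.025% digitonin. Proteasome-Glo reagent added with Suc-LLVY-Glo (chymotrypsin-like), Z-LRR-Glo (trypsin-like) or Z-nLPnLD-Glo (caspase-like) substrate. Luminescence read after 10 min in the dark and normalised to a parallel MTT viability assay; triplicates. MG-132 at 0.5 μM used as reference.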

U-373MG ATCC [3] = assay: Activation of caspase-like activity of 20S proteasome in human U373 cells at 90 uM after 2 days by bioluminescence assay; type: cell-based
Procedure, shortened: (§3)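 Caspase-like site, substrate Z-nLPnLD-Glo. U373 cells were plated at 5000 cells/mL for 48 h, then treated two days. Cells were PBS-washed and permeabilised with 0.025% digitonin before Proteasome-Glo reagent was added. Luminescence was read after 10 min in the dark. Triplicates, normalised to a parallel MTT viability assay under identical conditions.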

[4] = Chemical stability of the compound in MEM cell culture medium after 7 days by HPLC analysis; type: physicochemical; details: read-out: Stability
Procedure, shortened: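 Compound incubated in MEM culture medium at 37 °C for 7 days, then analysed by HPLC on RX-C8 (5 μm) column with MeOH–water 90:10 (0.1% TFA), diode-array detection. Expressed as % of incubated compound recovered.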

A549 [5] = assay: Growth inhibition in apoptosis-resistant human A549 after 3 days by MTT assay; type: functional; details: A549, 72 h
Procedure, shortened: (§4)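 Cells grown in RPMI with 10% heat-inactivated FCS, 4 mM glutamine, gentamicin and penicillin–streptomycin. Drug exposure 3 days, growth read by MTT colorimetric assay. Nine concentrations from 0.01 to 100 μM in semilog steps, six replicates each; IC50 derived per cell line.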

SK-MEL-28 = assay: Growth inhibition in apoptosis-resistant human SK-MEL-28 after 3 days by MTT assay; type: functional; details: SK-MEL-28, 72 h; procedure, shortened: as §4
T98G = assay: Growth inhibition in apoptosis-resistant human T98G after 3 days by MTT assay; type: functional; details: 72 h; procedure, shortened: as §4
[6] = Growth inhibition in apoptosis-resistant human U373 after 3 days by MTT assay; type: functional, U-373MG ATCC; details: U373 MG, 72 h; procedure, shortened: as §4
Hs 683 = assay: Growth inhibition in apoptosis-sensitive human Hs683 after 3 days by MTT assay; type: functional; details: Hs 683, 72 h; procedure, shortened: as §4
PC-3 = assay: Growth inhibition in apoptosis-sensitive human PC3 after 3 days by MTT assay; type: functional; details: PC-3, 72 h; procedure, shortened: as §4
MCF7 = assay: Growth inhibition in apoptosis-sensitive human MCF7 after 3 days by MTT assay; type: functional; details: MCF7, 72 h; procedure, shortened: as §4
B16-F10 = assay: Growth inhibition in mouse B16F10 after 3 days by MTT assay; type: functional; details: B16-F10, 72 h; procedure, shortened: as §4
[7] = Cell cycle arrest in human U373 cells assessed as accumulation of cells in G1 phase at 80 uM after 48 to 72 hrs by TUNEL-based flow cytometric analysis; type: functional; details: U-373MG ATCC
Procedure, shortened: (§5)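 A549 NSCLC and U373 GBM cells were treated 48 or 72 h and analysed with the APO AF kit. TUNEL labelling ran 1 h at 37 °C, followed by propidium iodide (5 μg/mL) with RNase. Apoptotic fraction and % cells in G1 were measured by flow cytometry. Kit negative/positive controls and 1 μM narciclasine-treated PC-3 cells served as controls.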

A549 [8] = assay: Cell cycle arrest in human A549 cells assessed as accumulation of cells in G1 phase at 100 uM after 48 to 72 hrs by TUNEL-based flow cytometric analysis; type: functional; procedure, shortened: as §5
[9] = target: T1, Peroxisome proliferator-activated receptor gamma (Homo sapiens) (UniProt P37231); assay: Activation of PPARgamma activity in human U373 cells at 90 uM after 6 hrs by spectrophotometric analysis relative to control; details: U-373MG ATCC
T1 sequence (whole entry): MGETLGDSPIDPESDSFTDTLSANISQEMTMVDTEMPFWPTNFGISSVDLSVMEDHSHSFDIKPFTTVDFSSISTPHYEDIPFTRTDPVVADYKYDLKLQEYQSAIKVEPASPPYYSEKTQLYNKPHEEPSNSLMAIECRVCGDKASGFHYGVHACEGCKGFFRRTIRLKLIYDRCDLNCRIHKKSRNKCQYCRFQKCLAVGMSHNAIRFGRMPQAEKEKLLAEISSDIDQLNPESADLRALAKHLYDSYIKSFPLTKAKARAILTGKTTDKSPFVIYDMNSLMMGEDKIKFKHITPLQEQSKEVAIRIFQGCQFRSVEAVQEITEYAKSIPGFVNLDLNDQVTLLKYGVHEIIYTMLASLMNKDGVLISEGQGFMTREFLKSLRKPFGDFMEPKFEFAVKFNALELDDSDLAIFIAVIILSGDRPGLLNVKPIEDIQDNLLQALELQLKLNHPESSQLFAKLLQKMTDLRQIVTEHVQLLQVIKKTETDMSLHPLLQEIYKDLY

[10] = target: T1, Peroxisome proliferator-activated receptor gamma (Homo sapiens); assay: Inhibition of PPARgamma activity in human U373 cells at 3 uM after 6 hrs by spectrophotometric analysis relative to control; type: cell-based; details: U-373MG ATCC
Procedure, shortened: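 Human U373 glioblastoma cells exposed to compound for 6 h, then detached with trypsin. Nuclear extracts prepared by hypotonic lysis with Nonidet P-40 and extraction buffer with protease inhibitor, clarified at 14 000 g, 4 °C. Extracts bound overnight at 4 °C in a PPAR-γ transcription factor ELISA kit, with primary antibody then HRP anti-rabbit. Absorbance read at 450 nm; triplicates, mean ± SD versus control.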

U-373MG ATCC [11] = assay: Activation of chymotrypsin-like activity of 20S proteasome in human U373 cells at 3 uM after 2 days by bioluminescence assay; type: cell-based; procedure, shortened: as §1
U-373MG ATCC [12] = assay: Inhibition of trypsin-like activity of 20S proteasome in human U373 cells at 3 uM after 2 days by bioluminescence assay; type: cell-based; procedure, shortened: as §2
U-373MG ATCC [13] = assay: Activation of caspase-like activity of 20S proteasome in human U373 cells at 3 uM after 2 days by bioluminescence assay; type: cell-based; procedure, shortened: as §3

| SMILES | Activity (U-373MG ATCC [1]) | inhibition (U-373MG ATCC [2]) | Activity (U-373MG ATCC [3]) | remaining at 168 h [4] [%] | GI50 (A549 [5]) [µM] | GI50 (SK-MEL-28) [µM] | GI50 (T98G) [µM] | GI50 [6] [µM] | GI50 (Hs 683) [µM] | GI50 (PC-3) [µM] | GI50 (MCF7) [µM] | GI50 (B16-F10) [µM] | Activity [7] | Activity (A549 [8]) | Activity [9] | inhibition [10] | Activity (U-373MG ATCC [11]) | inhibition (U-373MG ATCC [12]) | Activity (U-373MG ATCC [13]) |
| --- | --- | --- | --- | --- | --- | --- | --- | --- | --- | --- | --- | --- | --- | --- | --- | --- | --- | --- | --- |
| CC1(C)[C@@H](O)CC[C@]2(C)[C@H]3C(=O)C=C4[C@@H]5C[C@@](C)(C(=O)O)CC[C@]5(C)CC[C@@]4(C)[C@]3(C)CC[C@@H]12 [ENOXOLONE] | Active | Active | Active | 98 | > 100 | 92 | 85 | 83 | 84 | 80 | 76 | 37 | inactive | inactive | Active | – | – | – | – |
| COc1cc(/C=C/C(C)=O)ccc1OC(=O)[C@@]1(C)CC[C@]2(C)CC[C@]3(C)C(=CC(=O)[C@@H]4[C@@]5(C)CC[C@H](O)C(C)(C)[C@@H]5CC[C@]43C)[C@@H]2C1 | – | – | – | 68 | 2 | 3 | 3 | 2 | 3 | 2 | 3 | 3 | – | – | – | Active | Active | Active | Active |
